Results taken from PMC6477682 (Journal of the American Chemical Society, 2018).

How the values were obtained:
[1] = test system: S. aureus; assay: Photoinactivation; type: cell-based, Staphylococcus aureus; conditions: at 1 µM and 2 µM, with and without photoirradiation (Figure 4c)
[2] = test system: LOS- A. baumannii cells; assay: Photoinactivation of LOS- A. baumannii; type: cell-based, Acinetobacter baumannii; conditions: at the same concentrations, with and without photoirradiation (Figure 5c)
Method in brief: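 AB5075-derived LOS− strain grown to OD600~0.7, washed, diluted in PBS (pH 7.4) to ~1×10^8 cfu/mL, incubated 15 min with eosin-conjugated peptide (2 µM) or controls. Half the suspension irradiated 15 min with blue light (120 W lamp, fluorescein filter, 20X objective); the other half kept dark. Plated on LB agar + 10 µg/mL polymyxin b, 24 h. Killing from colony counts vs untreated PBS control; mean of two trials.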

O=C1OC2(c3ccccc31)c1cc(Br)c(O)c(Br)c1Oc1c2cc(Br)c(O)c1Br [eosin]
S. aureus cell death, controls [1]: did not elicit cell death
LOS- A. baumannii cell death, controls [2]: did not elicit A. baumannii cell death
